Measurements published in ChEMBL document CHEMBL2429728, “Novel Macrocyclic Amidinoureas: Potent Non-Azole Antifungals Active against Wild-Type and Resistant Candida Species” (2013).

What was measured:
Assay type in all cases: functional
Candida tropicalis [1] = experiment: Antifungal activity against Candida tropicalis ATCC 200956 after 24 hrs by visually and spectrophotometric analysis; conditions: ATCC 200956, 24 h
Method in brief: (§1)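 Read-out is MIC90 in μg/mL, scored at 24 h both by eye and spectrophotometrically. The panel is Candida isolates that earlier reports describe as amphotericin B-resistant, with amphotericin B run alongside as the reference drug.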

Clavispora lusitaniae [2] = experiment: Antifungal activity against Candida lusitaniae ATCC 60247 after 24 hrs by visually and spectrophotometric analysis; conditions: ATCC 60247, 24 h; method in brief: as §1
Clavispora lusitaniae [3] = experiment: Antifungal activity against Candida lusitaniae ATCC 24348 after 24 hrs by visually and spectrophotometric analysis; conditions: ATCC 24348, 24 h; method in brief: as §1
Clavispora lusitaniae [4] = experiment: Antifungal activity against Candida lusitaniae ATCC 200953 after 24 hrs by visually and spectrophotometric analysis; method in brief: as §1
Clavispora lusitaniae [5] = experiment: Antifungal activity against Candida lusitaniae ATCC 200952 after 24 hrs by visually and spectrophotometric analysis; method in brief: as §1
Clavispora lusitaniae [6] = experiment: Antifungal activity against Candida lusitaniae ATCC 200951 after 24 hrs by visually and spectrophotometric analysis; method in brief: as §1
Clavispora lusitaniae [7] = experiment: Antifungal activity against Candida lusitaniae ATCC 200950 after 24 hrs by visually and spectrophotometric analysis; conditions: ATCC 200950, 24 h; method in brief: as §1
Candida albicans [8] = experiment: Antifungal activity against Candida albicans ATCC 200955 after 24 hrs by visually and spectrophotometric analysis; conditions: ATCC 200955, 24 h
Method in brief: (§2)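 Endpoint is MIC90, in μg/mL, read at 24 h by both visual inspection and spectrophotometry.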

Nakaseomyces glabratus [9] = experiment: Antifungal activity against fluconazole-resistant Candida glabrata DSY2271 increase expressing of CgCDR2 genes after 24 hrs by visually and spectrophotometric analysis; conditions: DSY2271, 24 h; method in brief: as §2
Nakaseomyces glabratus [10] = experiment: Antifungal activity against fluconazole-resistant Candida glabrata DSY2254 increase expressing of CgCDR1 and CgCDR2 genes after 24 hrs by visually and spectrophotometric analysis; conditions: DSY2254, 24 h; method in brief: as §2
Nakaseomyces glabratus [11] = experiment: Antifungal activity against fluconazole-resistant Candida glabrata DSY756 increase expressing of CgCDR1, CgCDR2, and CgSNQ2 genes after 24 hrs by visually and spectrophotometric analysis; conditions: DSY756, 24 h; method in brief: as §2
Nakaseomyces glabratus [12] = experiment: Antifungal activity against fluconazole-resistant Candida glabrata DSY754 increase expressing of CgCDR1 gene after 24 hrs by visually and spectrophotometric analysis; conditions: DSY754, 24 h; method in brief: as §2
Nakaseomyces glabratus [13] = experiment: Antifungal activity against fluconazole-resistant Candida glabrata DSY530 increase expressing of CgCDR1 gene after 24 hrs by visually and spectrophotometric analysis; conditions: DSY530, 24 h; method in brief: as §2
Candida albicans [14] = experiment: Antifungal activity against fluconazole-resistant Candida albicans DSY751 harboring ERG11 gene mutant and increase expressing of MDR1 gene after 24 hrs by visually and spectrophotometric analysis; conditions: DSY751, 24 h; method in brief: as §2
Candida albicans [15] = experiment: Antifungal activity against fluconazole-resistant Candida albicans DSY775 harboring ERG11 gene mutant and increase expressing of CDR1 and CDR2 genes after 24 hrs by visually and spectrophotometric analysis; conditions: DSY775, 24 h; method in brief: as §2
Candida albicans [16] = experiment: Antifungal activity against fluconazole-resistant Candida albicans DSY735 expressing high level of CDR1 and CDR2 genes after 24 hrs by visually and spectrophotometric analysis; conditions: DSY735, 24 h; method in brief: as §2
Candida albicans [17] = experiment: Antifungal activity against fluconazole-resistant Candida albicans DSY292 harboring ERG11 gene mutant and increase expressing of MDR1 gene after 24 hrs by visually and spectrophotometric analysis; conditions: DSY292, 24 h; method in brief: as §2
Candida albicans [18] = experiment: Antifungal activity against fluconazole-resistant Candida albicans DSY348 harboring ERG11 gene mutant and increase expressing of CDR1 and CDR2 genes after 24 hrs by visually and spectrophotometric analysis; conditions: DSY348, 24 h; method in brief: as §2
Candida albicans [19] = experiment: Antifungal activity against fluconazole-resistant Candida albicans DSY289 harboring ERG11 gene mutant and increase expressing of CDR1 and CDR2 genes after 24 hrs by visually and spectrophotometric analysis; conditions: DSY289, 24 h; method in brief: as §2
Candida albicans [20] = experiment: Antifungal activity against fluconazole-resistant Candida albicans DSY296 harboring ERG11 gene mutant and increase expressing of CDR1 and CDR2 genes after 24 hrs by visually and spectrophotometric analysis; conditions: DSY296, 24 h; method in brief: as §2
Candida albicans [21] = experiment: Antifungal activity against fluconazole-resistant Candida albicans DSY284 harboring ERG11 gene mutant and increase expressing of CDR1 and CDR2 genes after 24 hrs by visually and spectrophotometric analysis; conditions: DSY284, 24 h; method in brief: as §2
Nakaseomyces glabratus [22] = experiment: Antifungal activity against wild type Candida glabrata after 24 hrs by visually and spectrophotometric analysis
Kluyveromyces marxianus = experiment: Antifungal activity against wild type Candida kefyr after 24 hrs by visually and spectrophotometric analysis
Candida tropicalis [23] = experiment: Antifungal activity against wild type Candida tropicalis after 24 hrs by visually and spectrophotometric analysis
Candida parapsilosis = experiment: Antifungal activity against wild type Candida parapsilosis ATCC 34136 after 24 hrs by visually and spectrophotometric analysis; conditions: Lodderomyces parapsilosis, ATCC 34136, 24 h
Pichia kudriavzevii = experiment: Antifungal activity against wild type Candida krusei ATCC 14243 after 24 hrs by visually and spectrophotometric analysis; conditions: ATCC 14243, 24 h
[24] = test system: Meyerozyma guilliermondii; experiment: Antifungal activity against wild type Candida guilliermondii after 24 hrs by visually and spectrophotometric analysis
Candida albicans [25] = experiment: Antifungal activity against wild type Candida albicans ATCC 60193 after 24 hrs by visually and spectrophotometric analysis; conditions: ATCC 60193, 24 h

SMILES	MIC90 (Candida tropicalis [1])	MIC90 (Clavispora lusitaniae [2])	MIC90 (Clavispora lusitaniae [3])	MIC90 (Clavispora lusitaniae [4])	MIC90 (Clavispora lusitaniae [5])	MIC90 (Clavispora lusitaniae [6])	MIC90 (Clavispora lusitaniae [7])	MIC90 (Candida albicans [8])	MIC90 (Nakaseomyces glabratus [9])	MIC90 (Nakaseomyces glabratus [10])	MIC90 (Nakaseomyces glabratus [11])	MIC90 (Nakaseomyces glabratus [12])	MIC90 (Nakaseomyces glabratus [13])	MIC90 (Candida albicans [15])	MIC90 (Candida albicans [16])	MIC90 (Candida albicans [17])	MIC90 (Candida albicans [18])	MIC90 (Candida albicans [19])	MIC90 (Candida albicans [20])	MIC90 (Candida albicans [21])	further results
C/C=C/CNC(=N)NCCCCCCCCN1CCCCCOC(=O)CCNC(=N)NC1=O.O=C(O)C(F)(F)F	16 µg/mL	4 µg/mL	8 µg/mL	8 µg/mL	4 µg/mL	4 µg/mL	8 µg/mL	4 µg/mL	32 µg/mL	64 µg/mL	64 µg/mL	32 µg/mL	32 µg/mL	16 µg/mL	16 µg/mL	16 µg/mL	8 µg/mL	8 µg/mL	16 µg/mL	8 µg/mL	MIC90 (Candida albicans [14]): 16 µg/mL; MIC90 (Nakaseomyces glabratus [22]): 32 µg/mL; MIC90 (Kluyveromyces marxianus): 16 µg/mL; MIC90 (Candida tropicalis [23]): 16 µg/mL; MIC90 (Candida parapsilosis): 8 µg/mL; MIC90 (Pichia kudriavzevii): 32 µg/mL; MIC90 [24]: 8 µg/mL; MIC90 (Candida albicans [25]): 16 µg/mL
N=C(NCCCCCCCCN1CCCCCCCCNC(=N)NC1=O)NCC1CC1.O=C(O)C(F)(F)F	2 µg/mL	4 µg/mL	2 µg/mL	2 µg/mL	1 µg/mL	2 µg/mL	4 µg/mL	1 µg/mL	16 µg/mL	32 µg/mL	16 µg/mL	16 µg/mL	16 µg/mL	2 µg/mL	1 µg/mL	2 µg/mL	2 µg/mL	1 µg/mL	2 µg/mL	1 µg/mL	MIC90 (Candida albicans [14]): 2 µg/mL; MIC90 (Nakaseomyces glabratus [22]): 16 µg/mL; MIC90 (Kluyveromyces marxianus): 4 µg/mL; MIC90 (Candida tropicalis [23]): 0.5 µg/mL; MIC90 (Candida parapsilosis): 2 µg/mL; MIC90 (Pichia kudriavzevii): 4 µg/mL; MIC90 [24]: 2 µg/mL; MIC90 (Candida albicans [25]): 1 µg/mL
C=CCNC(=N)NCCCCCCCCN1CCCCCCCCNC(=N)NC1=O.O=C(O)C(F)(F)F	1 µg/mL	2 µg/mL	1 µg/mL	4 µg/mL	2 µg/mL	2 µg/mL	2 µg/mL	1 µg/mL	32 µg/mL	32 µg/mL	16 µg/mL	32 µg/mL	16 µg/mL	2 µg/mL	1 µg/mL	2 µg/mL	1 µg/mL	1 µg/mL	2 µg/mL	1 µg/mL	MIC90 (Nakaseomyces glabratus [22]): 32 µg/mL; MIC90 (Kluyveromyces marxianus): 4 µg/mL; MIC90 (Candida tropicalis [23]): 0.5 µg/mL; MIC90 (Candida parapsilosis): 4 µg/mL; MIC90 (Pichia kudriavzevii): 0.5 µg/mL; MIC90 [24]: 2 µg/mL; MIC90 (Candida albicans [25]): 1 µg/mL
C/C=C/CNC(=N)NCCCCCCCCN1CCCCOc2ccccc2CNC(=N)NC1=O.O=C(O)C(F)(F)F	16 µg/mL	16 µg/mL	8 µg/mL	16 µg/mL	8 µg/mL	8 µg/mL	8 µg/mL	8 µg/mL	64 µg/mL	64 µg/mL	64 µg/mL	64 µg/mL	64 µg/mL	16 µg/mL	8 µg/mL	16 µg/mL	8 µg/mL	8 µg/mL	16 µg/mL	16 µg/mL	MIC90 (Candida albicans [14]): 16 µg/mL; MIC90 (Nakaseomyces glabratus [22]): 64 µg/mL; MIC90 (Kluyveromyces marxianus): 4 µg/mL; MIC90 (Candida tropicalis [23]): 8 µg/mL; MIC90 (Candida parapsilosis): 8 µg/mL; MIC90 (Pichia kudriavzevii): 32 µg/mL; MIC90 [24]: 16 µg/mL; MIC90 (Candida albicans [25]): 16 µg/mL
C/C=C/CNC(=N)NCCCCCCCCN1CCCCCOc2ccccc2CNC(=N)NC1=O.O=C(O)C(F)(F)F	4 µg/mL	4 µg/mL	2 µg/mL	4 µg/mL	2 µg/mL	2 µg/mL	2 µg/mL	1 µg/mL	8 µg/mL	16 µg/mL	8 µg/mL	16 µg/mL	8 µg/mL	4 µg/mL	2 µg/mL	4 µg/mL	2 µg/mL	2 µg/mL	4 µg/mL	2 µg/mL	MIC90 (Candida albicans [14]): 4 µg/mL; MIC90 (Nakaseomyces glabratus [22]): 8 µg/mL; MIC90 (Kluyveromyces marxianus): 4 µg/mL; MIC90 (Candida tropicalis [23]): 2 µg/mL; MIC90 (Candida parapsilosis): 2 µg/mL; MIC90 (Pichia kudriavzevii): 8 µg/mL; MIC90 [24]: 2 µg/mL; MIC90 (Candida albicans [25]): 4 µg/mL
